Results as given in ChEMBL document CHEMBL4177684, “Design, synthesis, and biological evaluation of hydantoin bridged analogues of combretastatin A-4 as potential anticancer agents” (Bioorg Med Chem, 2017).
One block for each compound: values may come before it. Activity calls are given as the source filed them. No cut-off for these calls is given here.

Columns and labels:
A2780 [1] = test: Antiproliferative activity against human A2780 cells by MTT assay; assay type: functional, cell-based
Outline: (§1)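 Growth inhibition rate calculated per compound. IC₅₀ derived by curve fitting.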

HeLa [2] = test: Antiproliferative activity against human HeLa cells by MTT assay; assay type: functional, cell-based; outline: as §1
MDA-MB-231 [3] = test: Antiproliferative activity against human MDA-MB-231 cells by MTT assay; assay type: functional, cell-based; outline: as §1
HCT-116 = test: Antiproliferative activity against human HCT116 cells by MTT assay; assay type: functional, cell-based; outline: as §1
HeLa [4] = test: Induction of apoptosis in human HeLa cells assessed as viable cells at 2 uM after 72 hrs by Annexin V-FITC/propidium iodide staining-based flow cytometric analysis (reference value: 87.6%); assay type: functional; details: read-out: Activity
[5] = Cytotoxicity against HOSEC at 10 to 50 uM by MTT assay relative to control; details: human
Sus scrofa = species: Sus scrofa; test: (§2) Inhibition of pig brain tubulin polymerization measured every 1 min for 20 mins by spectrophotometric analysis
[6] = as §2; design: species or system Sus scrofa
HeLa [7] = test: Cell cycle arrest in human HeLa cells assessed as accumulation of cells at G2/M phase at 2 uM after 12 hrs by propidium iodide staining-based flow cytometric analysis (reference value: 17.6%); assay type: functional
Outline: (§3)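 HeLa cells treated with compound or DMSO, washed in PBS and fixed in 75% ethanol at -20 °C overnight. Stained with propidium iodide containing 0.1% RNase for 15 min in the dark at room temperature. DNA content read by flow cytometry to give cell-cycle phase distribution.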

HeLa [8] = test: Induction of apoptosis in human HeLa cells assessed as necrotic cells at 0.5 uM after 72 hrs by Annexin V-FITC/propidium iodide staining-based flow cytometric analysis (reference value: 0.5%); assay type: functional
HUVEC [9] = test: Antiangiogenic activity against HUVEC assessed as capillary like tube formation at 1 uM after 12 hrs by matrigel-based microscopic analysis; assay type: functional, cell-based; details: Homo sapiens
Outline: (§4)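 Matrigel pre-set in wells for 2 h at 37 °C, 5% CO₂. HUVECs (10⁴ per well) seeded in medium with compound or DMSO. Incubated 6-12 h, then capillary-like tube networks photographed under a microscope.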

HeLa [10] = test: Induction of apoptosis in human HeLa cells assessed as increase in cleaved PARP1 protein levels after 24 hrs Western blot analysis
HeLa [11] = test: Induction of apoptosis in human HeLa cells assessed as early apoptotic cells at 2 uM after 72 hrs by Annexin V-FITC/propidium iodide staining-based flow cytometric analysis (reference value: […]); assay type: functional
HeLa [12] = test: Induction of apoptosis in human HeLa cells assessed as necrotic cells at 1 uM after 72 hrs by Annexin V-FITC/propidium iodide staining-based flow cytometric analysis (reference value: 0.5%); assay type: functional
HeLa [13] = test: Cell cycle arrest in human HeLa cells assessed as accumulation of cells at G2/M phase after 24 hrs by propidium iodide staining-based flow cytometric analysis; assay type: functional; outline: as §3
HeLa [14] = test: Induction of apoptosis in human HeLa cells assessed as necrotic cells at 2 uM after 72 hrs by Annexin V-FITC/propidium iodide staining-based flow cytometric analysis (reference value: 0.5%); assay type: functional
HeLa [15] = test: Induction of apoptosis in human HeLa cells assessed as late apoptotic cells at 2 uM after 72 hrs by Annexin V-FITC/propidium iodide staining-based flow cytometric analysis (reference value: 3.3%); assay type: functional
HeLa [16] = test: Induction of apoptosis in human HeLa cells assessed as viable cells at 1 uM after 72 hrs by Annexin V-FITC/propidium iodide staining-based flow cytometric analysis (reference value: 87.6%); assay type: functional; details: read-out: Activity
HeLa [17] = test: Induction of apoptosis in human HeLa cells assessed as late apoptotic cells at 1 uM after 72 hrs by Annexin V-FITC/propidium iodide staining-based flow cytometric analysis (reference value: 3.3%); assay type: functional
MDA-MB-231 [18] = test: Inhibition of colony formation of human MDA-MB-231 cells incubated for 48 hrs followed by subsequent incubation for 7 to 10 days in fresh medium by gentian violet staining-based colony formation assay; assay type: functional, cell-based
Outline: (§5)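 MDA-MB-231 or A2780 cells seeded at 1000 per well and grown 48 h at 37 °C, 5% CO₂. Then exposed to compound or DMSO for 48 h, medium replaced, and grown a further 7-10 days. Colonies fixed with methanol for 20 min and stained with gentian violet for 30 min. Three independent runs.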

HeLa [19] = test: Induction of apoptosis in human HeLa cells assessed as viable cells at 0.5 uM after 72 hrs by Annexin V-FITC/propidium iodide staining-based flow cytometric analysis (reference value: 87.6%); assay type: functional; details: read-out: Activity
HeLa [20] = test: Induction of apoptosis in human HeLa cells after 72 hrs by Annexin V-FITC/propidium iodide staining-based flow cytometric analysis; assay type: functional, cell-based
HeLa [21] = test: Induction of cell cycle arrest in human HeLa cells assessed as increase in phosphorylated histone H3 levels at 1.25 to 20 uM after 24 hrs by Western blot analysis; assay type: functional, cell-based
Outline: (§6)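 HeLa cells treated with compound or DMSO for 24 h and lysed; protein quantified by BCA. Run on 8-12% SDS-PAGE and blotted to PVDF. Blocked in 5% BSA/TBST for 1.5 h, primary antibody overnight at 4 °C, secondary 2 h at room temperature. Chemiluminescent detection.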

HeLa [22] = test: Induction of cell cycle arrest in human HeLa cells assessed as increase in cyclin B1 expression levels at 1.25 to 20 uM after 24 hrs by Western blot analysis; assay type: functional, cell-based; outline: as §6
HeLa [23] = test: Induction of apoptosis in human HeLa cells assessed as late apoptotic cells at 0.5 uM after 72 hrs by Annexin V-FITC/propidium iodide staining-based flow cytometric analysis (reference value: 3.3%); assay type: functional
HeLa [24] = test: Induction of apoptosis in human HeLa cells assessed as increase in p53 protein levels after 24 hrs Western blot analysis
HeLa [25] = test: Induction of apoptosis in human HeLa cells assessed as early apoptotic cells at 1 uM after 72 hrs by Annexin V-FITC/propidium iodide staining-based flow cytometric analysis (reference value: […]); assay type: functional
MDA-MB-231 [26] = test: Inhibition of colony formation of human MDA-MB-231 cells at 800 nM incubated for 48 hrs followed by subsequent incubation for 7 to 10 days in fresh medium by gentian violet staining-based colony formation assay; assay type: functional, cell-based; outline: as §5
Mus musculus [27] = test: Toxicity in Balb/c nude mouse xenografted with human A2780 cells assessed as body weight at 20 mg/kg, ip measured immediately after first dose (reference value: 21.74 +/- 0.63 g); assay type: organism-based; details: in vivo
HeLa [28] = test: Induction of apoptosis in human HeLa cells assessed as early apoptotic cells at 0.5 uM after 72 hrs by Annexin V-FITC/propidium iodide staining-based flow cytometric analysis (reference value: […]); assay type: functional
A2780 [29] = test: Inhibition of colony formation of human A2780 cells incubated for 48 hrs followed by subsequent incubation for 7 to 10 days in fresh medium by gentian violet staining-based colony formation assay; assay type: functional, cell-based; outline: as §5
A2780 [30] = test: Antitumor activity against human A2780 cells xenografted in Balb/c nude mouse assessed as tumor growth inhibition at 20 mg/kg, ip administered every other day relative to control; assay type: functional; details: read-out: TGI
Mus musculus [31] = test: Toxicity in Balb/c nude mouse xenografted with human A2780 cells assessed as body weight at 20 mg/kg, ip administered every other day measured at end of study (reference value: 22.35 +/- 0.74 g); assay type: organism-based; details: in vivo
HUVEC [32] = test: Antiangiogenic activity against HUVEC assessed as capillary like tube formation at 2 uM after 6 to 12 hrs by matrigel-based microscopic analysis; assay type: functional, cell-based; details: Homo sapiens; outline: as §4

Structure (SMILES): COc1cc(C2C(=O)NC(=O)N2c2cnc3ccccc3c2)cc(OC)c1OC (centres undefined)
IC50 (A2780 [1]): > 50000 nM
IC50 (HeLa [2]): > 50000 nM

Structure (SMILES): COc1cc(C2C(=O)N(C)C(=O)N2c2ccc(C)c(C)c2)cc(OC)c1OC (centres undefined)
IC50 (A2780 [1]): 533 nM
IC50 (MDA-MB-231 [3]): 493 nM
IC50 (HCT-116): 307 nM
IC50 (HeLa [2]): 363 nM

Structure (SMILES): COc1ccc(N2C(=O)N(C)C(=O)[C@H]2c2cc(OC)c(OC)c(OC)c2)cc1N
IC50 (A2780 [1]): 97 nM
IC50 (MDA-MB-231 [3]): 125 nM
IC50 (HCT-116): 157 nM
IC50 (HeLa [2]): 81 nM

Structure (SMILES): COc1ccc(N2C(=S)NC(=O)C2c2cc(OC)c(OC)c(OC)c2)cc1 (centres undefined)
IC50 (A2780 [1]): > 50000 nM
IC50 (HeLa [2]): > 50000 nM

Structure (SMILES): COc1ccc(N2C(=O)N(CCO)C(=O)C2c2cc(OC)c(OC)c(OC)c2)cc1N (centres undefined)
IC50 (A2780 [1]): 6620 nM
IC50 (HeLa [2]): 3600 nM

Structure (SMILES): COc1cc(C2C(=O)NC(=O)N2c2ccc3c(ccn3S(=O)(=O)c3ccc(C)cc3)c2)cc(OC)c1OC (centres undefined)
IC50 (A2780 [1]): > 50000 nM
IC50 (HeLa [2]): > 50000 nM

Structure (SMILES): COc1ccc(N2C(=O)N(C)C(=O)C2c2cc(OC)c(OC)c(OC)c2)cc1N (centres undefined)
viability at 2 µM (HeLa [4]): 27.3%
Activity [5]: ≤ 33%
inhibition (Sus scrofa): Dose-dependent effect
IC50 [6]: 16200 nM
Activity (HeLa [7]): 91.4%
IC50 (A2780 [1]): 186 nM
Activity (HeLa [8]): 0.8%
Activity (HUVEC [9]): Active
Activity (HeLa [10]): Dose-dependent effect
Activity (HeLa [11]): 53%
Activity (HeLa [12]): 0.3%
Activity (HeLa [13]): Dose-dependent effect
Activity (HeLa [14]): 2.2%
Activity (HeLa [15]): 17.5%
viability at 1 µM (HeLa [16]): 43.2%
IC50 (MDA-MB-231 [3]): 279 nM
Activity (HeLa [17]): 8.7%
IC50 (HCT-116): 265 nM
inhibition (MDA-MB-231 [18]): Dose-dependent effect
viability at 0.5 µM (HeLa [19]): 67.8%
Activity (HeLa [20]): Dose-dependent effect
Activity (HeLa [21]): Active
Activity (HeLa [22]): Active
Activity (HeLa [23]): 6.1%
Activity (HeLa [24]): Dose-dependent effect
Activity (HeLa [25]): 47.8%
inhibition (MDA-MB-231 [26]): Active
Activity (Mus musculus [27]): 21.62 g
Activity (HeLa [28]): 25.3%
inhibition (A2780 [29]): Dose-dependent effect
IC50 (HeLa [2]): 251 nM
inhibition in vivo at 20 mg/kg (A2780 [30]): 46.9%
Activity (Mus musculus [31]): 22.05 g
Activity (HUVEC [32]): Active

Structure (SMILES): COc1cc(C2C(=O)NC(=O)N2c2cc(OC)c(OC)c(OC)c2)cc(OC)c1OC (centres undefined)
IC50 (A2780 [1]): > 50000 nM
IC50 (HeLa [2]): > 50000 nM

The remaining lines, values ahead:

IC50 (A2780 [1]): 9700 nM
IC50 (HeLa [2]): 4740 nM
Structure (SMILES): COc1ccc(N2C(=O)NC(=O)C2c2cc(OC)c(OC)c(OC)c2)cc1[N+](=O)[O-] (centres undefined)

IC50 (A2780 [1]): 1050 nM
IC50 (MDA-MB-231 [3]): 1170 nM
IC50 (HCT-116): 988 nM
IC50 (HeLa [2]): 933 nM
Structure (SMILES): COc1cc(C2C(=O)NC(=O)N2c2ccc(C)c(N)c2)cc(OC)c1OC (centres undefined)

IC50 (A2780 [1]): 627 nM
IC50 (MDA-MB-231 [3]): 835 nM
IC50 (HCT-116): 475 nM
IC50 (HeLa [2]): 620 nM
Structure (SMILES): COc1cc(C2C(=O)NC(=O)N2c2ccc(C)c(C)c2)cc(OC)c1OC (centres undefined)

IC50 (A2780 [1]): > 50000 nM
IC50 (HeLa [2]): > 50000 nM
Structure (SMILES): COc1cc(C2C(=O)NC(=O)N2c2cccc(O)c2)cc(OC)c1OC (centres undefined)

IC50 (A2780 [1]): 2890 nM
IC50 (HeLa [2]): 5450 nM
Structure (SMILES): COc1cc(C2C(=O)NC(=O)N2c2ccc(C)c([N+](=O)[O-])c2)cc(OC)c1OC (centres undefined)

IC50 (A2780 [1]): > 50000 nM
IC50 (HeLa [2]): > 50000 nM
Structure (SMILES): COc1ccc(N2C(=S)NC(=O)C2c2cc(OC)c(OC)c(OC)c2)cc1O (centres undefined)

IC50 (A2780 [1]): > 50000 nM
IC50 (HeLa [2]): > 50000 nM
Structure (SMILES): COc1ccc(N2C(=O)NC(=O)C2c2cc(OC)c(OC)c(OC)c2)cn1 (centres undefined)

IC50 (A2780 [1]): 745 nM
IC50 (MDA-MB-231 [3]): 727 nM
IC50 (HCT-116): 630 nM
IC50 (HeLa [2]): 771 nM
Structure (SMILES): COc1ccc(N2C(=O)NC(=O)C2c2cc(OC)c(OC)c(OC)c2)cc1F (centres undefined)
